# Compounds with a hit are over-represented: about 5.7% of the library has one in this group of screens.
# Beta apoptosis: blocks beta cell apoptosis; INS-1E cytokine-induced death, ATP luminescence, 48 h; percent of positive-control rescue, neutral wells zero; protection from apoptosis, % (concentration not given with the values); 300,000 compounds, 0.8% hits;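 active means Every replicate reaches about 75%, or at least half do and their mean reaches it too, limit read from the data; inconclusive means At least half of replicates reach the limit but their mean does not; inactive means Under half of replicates reach the limit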;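 further: higher means more ATP so stronger rescue from cytokine killing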
# Mdm2-MdmX inh: inhibitors of human Mdm2/MdmX interaction. O15151+Q00987. SaOS-2 split-luciferase Mdm2/MdmX complementation, luminescence. inhibition, % at 8 µM. 330,000 compounds, 3% hits. AID 485346;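 active means inhibition of at least 50% at 8 µM in the primary screen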
# Target sequence (O15151 whole entry, looked up): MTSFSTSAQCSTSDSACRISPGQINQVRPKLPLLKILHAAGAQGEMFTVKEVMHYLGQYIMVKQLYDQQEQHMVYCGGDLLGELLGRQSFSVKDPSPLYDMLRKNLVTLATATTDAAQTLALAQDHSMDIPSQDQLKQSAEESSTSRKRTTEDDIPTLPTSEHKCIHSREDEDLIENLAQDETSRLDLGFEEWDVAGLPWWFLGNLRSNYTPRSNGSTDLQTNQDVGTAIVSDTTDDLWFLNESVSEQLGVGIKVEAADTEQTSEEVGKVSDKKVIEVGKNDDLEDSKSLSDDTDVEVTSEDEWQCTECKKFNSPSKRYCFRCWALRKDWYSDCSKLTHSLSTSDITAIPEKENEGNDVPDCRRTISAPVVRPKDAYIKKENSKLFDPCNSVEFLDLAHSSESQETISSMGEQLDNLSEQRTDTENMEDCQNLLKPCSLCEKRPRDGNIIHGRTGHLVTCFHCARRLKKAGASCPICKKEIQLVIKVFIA
# Target sequence (Q00987 whole entry, looked up): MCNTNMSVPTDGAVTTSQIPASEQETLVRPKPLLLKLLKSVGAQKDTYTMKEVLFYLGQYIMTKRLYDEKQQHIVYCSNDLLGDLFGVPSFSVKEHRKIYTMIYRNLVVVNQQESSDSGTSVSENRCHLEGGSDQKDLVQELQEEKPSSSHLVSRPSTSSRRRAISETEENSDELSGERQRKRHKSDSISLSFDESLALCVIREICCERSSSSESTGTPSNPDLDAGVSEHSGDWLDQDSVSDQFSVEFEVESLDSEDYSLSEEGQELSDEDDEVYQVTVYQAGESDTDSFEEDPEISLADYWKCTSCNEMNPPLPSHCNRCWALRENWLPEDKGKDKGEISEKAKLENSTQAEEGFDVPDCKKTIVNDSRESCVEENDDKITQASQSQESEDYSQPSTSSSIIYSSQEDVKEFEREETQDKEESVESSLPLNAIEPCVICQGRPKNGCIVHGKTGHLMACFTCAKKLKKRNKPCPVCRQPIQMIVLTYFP
# Calb FLC: affects C. albicans growth with fluconazole; C. albicans CaCi-2 (fluconazole-resistant clinical isolate) + fluconazole, Alamar Blue growth, 48 h; growth inhibition, % (no concentration beside the values); 300,000 compounds, 0.57% hits; AID 1979;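 active means growth inhibition above about 58% in most replicates, limit read from the data, passing the limit was not always enough; inconclusive means exactly half the replicates above a set limit; inactive means most replicates below a set limit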;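 further: all wells also contain fluconazole at 8 µg/ml as a sub-toxic cotreatment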
# SKKanGAS inh: SKKanGAS growth inhibition. 300,000 compounds, 1.3% hits. inhibition, % at 7.5 µM. S. pyogenes SKKanGAS, kanamycin growth, BacTiter-Glo, 6 h;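 active means mean replicate score, as percent of positive control median, at least 50; inconclusive means mean below 50 but one replicate at or above 50; inactive means mean and every replicate below 50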;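 further: strain carries kanamycin resistance gene driven by streptokinase promoter and grows in 40 µg/ml kanamycin; loss of luminescence reflects streptokinase promoter inhibition or plain growth inhibition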
# T cruzi repl: blocks replication of Trypanosoma cruzi; T. cruzi beta-gal in NIH3T3, luminescence, 90 h; inhibition, % (no concentration beside the values); 300,000 compounds, 1.4% hits;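 active means mean inhibition across valid replicates above about 55%, limit read from the data; inconclusive means mean below that limit but half or more replicates reach it; inactive means mean below it, under half of replicates reach it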;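 further: signal also drops with host cell toxicity which is not excluded here; higher percent means less beta-gal luminescence so fewer parasites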
#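 Incubation – ≥90 h infection period, 3 h prior cell attachment · System – NIH/3T3 fibroblasts plus reporter T. cruzi · Doses – compound pinned at 50 nL/well, DMSO · Read-out basis – percent inhibition of parasite-derived β-gal signal · Signal – luminescent β-galactosidase signal after 60 min lysis · Also added – 5000 T. cruzi trypomastigotes/well · Medium – Low-serum DMEM with 2% FBS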
# CSC inhib: cancer stem cell inhibition; cancer stem cell-like cells viability, luminescence; inhibition, % at 7.5 µM; 300,000 compounds, 1.1% hits; in the data active means inhibition above about 75%; inconclusive means no clear call, values can overlap the other calls; tested in HMLE shEcad cells
# Mdm2 MdmX conf: human Mdm2/MdmX binding inhibition, confirmed. shares compounds with Mdm2-MdmX inh. luminescent assay. inhibition, % at 8 µM. 10,000 compounds, 55% hits. AID 489028; in the data active means inhibition above about 40%
# Full FLuc ctr: counter-screen for Mdm2/MdmX inhibitors: full-length luciferase | shares compounds with Mdm2-MdmX inh | SaOS-2 full-length luciferase counterscreen, luminescence | 6,200 compounds, 77% hits | inhibition, % at 8 µM;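 active means mean inhibition at 8 µM reaching about 37%, which flags the compound as non-specific, limit read from the data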;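 further: p53-null SaOS-2 cells with luciferase driven by a doxycycline-inducible promoter; compound on cells about two nights before reading with doxycycline added after day one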
# Numbers stand for hits; 0 = inactive; ? = inconclusive; - = no result shown; ! = not confirmed by another sample.
SMILES,Beta apoptosis,Mdm2-MdmX inh,Calb FLC,SKKanGAS inh,T cruzi repl,CSC inhib,Mdm2 MdmX conf,Full FLuc ctr
CC(C)OCCCNC(=O)CCCC(=O)Nc1ccc(OCCc2ccccc2)cc1,0,0,0,0,0,0,-,-
CC[C@H]1CN2CCc3cc(OC)c(OC)cc3C2C[C@@H]1C[C@H]1NCCc2cc(OC)c(OC)cc21 (some centres not stated),-,97.5,-,-,-,-,99.4,51.2
O=C(Nc1ccc(F)c(Cl)c1)Nc1csc2ccccc12,83,94,0,95,0,77,58,0
COc1cccc(-c2cc(-c3cccnc3)nc(N)c2C#N)c1,0,59.5,0,0,0,0,0,-
CCOC(=O)c1c(NC(=O)CCS(=O)(=O)c2ccccc2)sc2c1CC(C)(C)NC2(C)C,0,0,0,0,0,0,-,-
N/C(=N\OC(=O)CSc1ccccc1)c1ccccn1,0,0,0,0,0,0,-,-
COc1ccc(-c2cccc(-c3cc(=O)oc4cc(OC)cc(OC)c34)c2)cc1,-,77.7,-,-,-,-,54.0,68.2
COc1cc(C#Cc2c(-c3cncn3C)n(C)c3ccc(-c4cnc(OC)nc4)cc23)cc(OC)c1,0,66,-,-,-,?,0,63
COc1ccccc1Cn1c(=O)c2ccccc2n2c(Sc3ncnc4sccc34)nnc12,0,76,0,0,0,0,0,-
O=C(CN1C(=O)NC(c2ccccc2)(c2ccccc2)C1=O)NCCc1ccc(F)cc1,0,0,-,-,-,-,-,-
Cc1ccc(N2C(=O)c3cccc4c([N+](=O)[O-])ccc(c34)C2=O)c2cccnc12,0,91.8,0,0,0,0,59.9,59.9
Cc1ccc(COc2cccc(/C=N/NC(=O)c3nnn(-c4nonc4N)c3C)c2)cc1,0,56,0,0,0,0,0,-
O=C(c1ccc(Cl)cc1Cl)c1ncc(C(F)(F)F)cc1Cl,0,0,0,0,0,0,-,-
Cc1noc(C)c1C(=O)N(CC(=O)Nc1ccccc1Br)Cc1ccco1,0,0,-,-,-,-,-,-
COc1ccccc1/C=C/C(=O)c1ccc(NC(C)=O)cc1,0,63,0,0,0,0,52,59
CCc1c(C)nc2ccc(Br)cc2c1SCCC#N,0,67.3,0,0,0,0,58.8,0
CC1(C)CC[C@@]23CC[C@]4(C)[C@@](OC2=O)(C3C1)[C@H]1O[C@H]1C1[C@@]2(C)CC[C@H](O)C(C)(C)C2CC[C@]14C (some centres not stated),0,75,0,0,0,0,0,-
Cc1[nH]n(-c2ccccc2)c(=O)c1C(=O)c1ccc([N+](=O)[O-])cc1,0,0,0,0,0,0,-,-
O=C(NCCCO)c1c(O)c2cccc3c2n(c1=O)CCC3,0,81.5,0,0,0,0,56.2,0
CC1(C)Cc2c(sc(NC(=O)COc3cccc4ccccc34)c2C#N)C(C)(C)N1,0,98,0,0,0,0,100,51
COc1ccc2nc(C)cc(SCC(=O)N/N=C/c3ccc(O)cc3O)c2c1,77,55,0,0,0,104,79,37
Cc1cccc(N2CCN(CC(=O)Nc3ccc(S(=O)(=O)N4CCOCC4)cc3)CC2)c1C,0,0,0,0,0,0,-,-
CCOc1ccc(/C=C/C(O)=C2/C(=O)N(C)C3(C)CC2c2ccccc2O3)cc1OC (configuration not stated),0,66.6,0,0,0,78.3,69.2,41.3
COCCN(C(=O)COC(=O)c1cccs1)c1c(N)n(Cc2ccccc2)c(=O)[nH]c1=O,0,0,0,0,0,0,-,-
Cc1nc(Nc2nc(CSc3nc4ccccc4[nH]3)cc(=O)[nH]2)nc2ccccc12,0,55,0,0,0,195,65,61
SMILES,Beta apoptosis,Mdm2-MdmX inh,Calb FLC,SKKanGAS inh,T cruzi repl,CSC inhib,Mdm2 MdmX conf,Full FLuc ctr
CC1CCN(Cc2c(C(=O)N/N=C/c3ccc(C(C)C)cc3)nnn2-c2nonc2N)CC1,0,0,0,0,0,0,-,-
COc1cc(C(CCN2CCCCC2)c2c(OC)cc(OC)c3c(-c4ccccc4)cc(=O)oc23)cc(OC)c1OC (configuration not stated),0,65,0,0,0,0,0,-
CCOC(=O)C1=CC[C@@H](c2cc3cc(OC)ccc3n2C)N(S(=O)(=O)c2ccc(C)cc2)[C@H]1C(=O)OCC,0,0,-,-,-,-,-,-
CN(C)c1ccnc2sc(C(N)=O)c(N)c12,0,96.5,0,0,0,0,81.0,0
CC[n+]1c(/C=C/c2c[nH]c3ccccc23)ccc2cc(C)ccc21,-,71.6,-,-,-,-,55.9,72.7
CC(=O)Nc1ccc(NC(=O)C(C)OC(=O)CCSc2ccccc2Cl)cc1 (configuration not stated),0,0,-,-,-,0,-,-
CCCCN(C)C(=O)c1ccc2c(c1)N(CC)C(=O)c1ccccc1S2=O (configuration not stated),0,0,0,0,0,0,-,-
O=c1cc(-c2ccccc2Cl)oc2c([N+](=O)[O-])c(O)cc(O)c12,0,83,0,0,0,0,76,0
O=C(N/N=C/c1ccc(Sc2nc3ccccc3s2)c([N+](=O)[O-])c1)c1ccccn1,0,73.6,0,0,0,0,52.5,55.3
Cc1ccc(S(=O)(=O)n2nc(-n3c(C)ccc3C)c3c(F)cccc32)c2ccccc12,0,50.1,0,0,0,0,0,-
CCC(C)c1ccccc1N1CC(C(=O)Nc2ccc(S(=O)(=O)N3CCOCC3)cc2)CC1=O (configuration not stated),0,0,0,0,0,0,-,-
CCCCNC(=O)c1sc(=S)n2c1[nH]c(=O)c1ccc(C(=O)NCCc3ccc(OC)c(OC)c3)cc12,0,0,0,0,0,0,-,-
C=CCOc1ccc(/C=C/C(=O)OCc2csc(CC(=O)Nc3ccccc3C)n2)cc1,0,0,-,-,-,-,-,-
COc1cc(/C=N/NC(=O)CSc2cc(C)c(Br)cc2C)ccc1O,0,0,0,0,0,0,-,-
OCC[C@H]1C[C@@H](O)[C@H](O)[C@@]2(CCCO2)O1,0,0,0,0,0,0,-,-
Cc1ccc2c(=O)cc(C(=O)Nc3ccc(S(=O)(=O)Nc4onc(C)c4C)cc3)oc2c1,-,0,0,0,0,-,-,-
O=C(NCc1ccccn1)c1cccc(NS(=O)(=O)c2ccc(Br)cc2)c1,0,0,-,-,-,0,-,-
N#CC1=C2SCC(O)(c3ccccc3)N2C(=O)CC1c1ccccc1F (configuration not stated),0,86.8,0,0,0,0,83.3,39.9
Cc1c(Cl)cccc1N=C1SCCN1C(=O)CN1C(=O)NC2(CCCC2)C1=O,0,77.6,0,0,0,0,45.1,68.7
Cc1ccc(Nc2nc3c(c(=O)[nH]2)CCCC3)cc1,0,0,0,0,0,0,-,-
Oc1ccc(CCNc2ncnc3ccc(Cl)cc23)cc1,107.4,64.3,-,0,0,86.1,73.2,0
Cc1cc(NC(=O)c2ccccc2)ccc1NC(=O)Cc1ccccc1,0,0,0,0,0,0,-,-

# Assay outcomes: PubChem, several laboratories
